Data set [1] has as its system CCRF-CEM. Description: Tested for anti-HIV -1 Activity in CEM-SS cell culture. The settings on record: Homo sapiens. It is filed as functional, cell-based. The method, boiled down:
(§1)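 HIV-1 replication assayed in human T4 lymphoblastoid CEM-SS or MT-4 cells, or thymidine kinase-deficient CEM (CEM/TK−) cells. EC50 is the concentration that inhibits HIV-1 replication by 50%. Values are averages of at least three separate experiments, with variation below ±10%.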

In data set [2] the test system is CCRF-CEM. Description: Tested for cytotoxic concentration in CEM/TK- cell culture. It is filed as functional. The settings on record: Homo sapiens. A digest of the protocol:
(§2)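 Viability of uninfected CEM-SS, MT-4 or CEM/TK− cells measured. CC50 is the concentration that reduces viability by 50%. Values are averages of at least three separate experiments, with variation below ±10%.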

In data set [3] the test system is MT4. Description: Tested for anti-HIV -1 Activity in MT-4 cell culture. The settings on record: Homo sapiens. It is filed as functional, cell-based. A digest of the protocol: as §1
For data set [4], the system named is MT4. Put plainly: Tested for cytotoxic concentration in MT-4 cell culture. The format is functional. The settings on record: Homo sapiens. A digest of the protocol: as §2
In data set [5] the test system is CCRF-CEM. Put plainly: Tested for anti-HIV -1 Activity in CEM/TK- cell culture. The format is functional, cell-based. The settings on record: Homo sapiens. A digest of the protocol:
as §1

Data set [6] in a line: Partition coefficient (logP). The format is physicochemical. The settings on record: octanol/water. A digest of the protocol: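 Apparent partition coefficient (log Papp) measured as distribution between 1-octanol and potassium phosphate buffer (0.02 M, pH 7.2) by an adapted shake-flask method.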
Data set [7] concerns CCRF-CEM. Put plainly: Tested for cytotoxic concentration in CEM-SS cell culture. The format is functional. The settings on record: Homo sapiens. The method, boiled down:
as §2

Data set [8] relates to MT4. Description: Tested for anti-HIV -1 activity in MT-4 cell culture. It is filed as functional, cell-based. The settings on record: Homo sapiens. The method, boiled down: as §1
Data set [9] has as its system CCRF-CEM. Description: Tested for anti-HIV -1 activity in CEM/TK- cell culture. The settings on record: Homo sapiens. It is filed as functional, cell-based. The method, boiled down:
as §1

Data set [10] concerns CCRF-CEM. Description: Tested for cytotoxic activity in CEM-SS cell culture. The format is functional. The settings on record: Homo sapiens. A digest of the protocol: as §2
Data set [11] concerns MT4. Put plainly: Tested for cytotoxic activity in MT-4 cell culture. The format is functional. The settings on record: Homo sapiens. A digest of the protocol: as §2
The test system of data set [12] is CCRF-CEM. Description: Tested for anti-HIV -1 activity in CEM-SS cell culture. The format is functional, cell-based. The settings on record: Homo sapiens. A digest of the protocol:
as §1

Data set [13] relates to CCRF-CEM. Description: Tested for cytotoxic activity in CEM/TK- cell culture. The format is functional. The settings on record: Homo sapiens. A digest of the protocol:
as §2

For data set [14], the system named is CCRF-CEM. Put plainly: Tested for cytotoxic concentration in CEM-SS cell culture,(Human). It is filed as functional. The method, boiled down: as §2
The test system of data set [15] is CCRF-CEM. Put plainly: Tested for anti-HIV -1 Activity in CEM/TK- cell culture,(Human). It is filed as functional, cell-based. The method, boiled down: as §1
In data set [16] the test system is MT4. Description: Tested for anti-HIV -1 Activity in MT-4 cell culture,(Human). It is filed as functional, cell-based. A digest of the protocol: as §1
Data set [17] concerns CCRF-CEM. Put plainly: Tested for cytotoxic concentration in CEM/TK- cell culture,(Human). The format is functional. The method, boiled down:
as §2

The subject of data set [18] is CCRF-CEM. Put plainly: Tested for anti-HIV -1 Activity in CEM-SS cell culture,(Human). It is filed as functional, cell-based. The method, boiled down: as §1
In data set [19] the test system is MT4. Put plainly: Tested for cytotoxic concentration in MT-4 cell culture,(Human). The format is functional. A digest of the protocol:
as §2

`COC(=O)[C@H](Cc1ccc(OP(=O)(OCCSC(=O)C(C)(C)C)OCC2OC(n3cc(C)c(=O)[nH]c3=O)CC2N=[N+]=[N-])cc1)NC(=O)OC(C)(C)C` (some centres undefined): the EC50 was determined as 1 nM in data set [1], 33 nM in data set [3] and 2300 nM in data set [5]. The CC50 in [2], in [4] and in data set [7] was over 10000 nM throughout. Further, the logP in [6] (read-out: logP) came to 3.48.

Regarding `Cc1cn(C2CC(N=[N+]=[N-])C(COP(=O)(OCCSC(=O)C(C)(C)C)OCCSC(=O)C(C)(C)C)O2)c(=O)[nH]c1=O` (centres undefined), the EC50 in [1] was 15 nM; in data set [5] it was 450 nM. Also, the CC50 in data set [2], in data set [4] and in data set [7] was over 10000 nM each time. For the same molecule, the log partition coefficient (logP) in data set [6] (read-out: logP) turned out to be 3.73.

As to `Cc1cn(C2CC(N=[N+]=[N-])C(COP(=O)(OCCSC(=O)C(C)(C)C)Oc3ccc(C[C@H](N)C(=O)OC(C)(C)C)cc3)O2)c(=O)[nH]c1=O` (some centres undefined), the EC50 in data set [1] was 4 nM; in data set [3], 42 nM; in data set [5], 2700 nM. The CC50 in data set [2], in [4] and in [7] was over 10000 nM each time. Moreover, the logP in data set [6] (read-out: logP) is 2.9.

For `COC(=O)[C@@H](N)Cc1ccc(OP(=O)(OCCSC(=O)C(C)(C)C)OCC2OC(n3cc(C)c(=O)[nH]c3=O)CC2N=[N+]=[N-])cc1` (some centres undefined), the 50% effective concentration (EC50) worked out at 37 nM in data set [8], 1800 nM in data set [9] and 2 nM in [12]. In addition, the CC50 was over 100000 nM in data set [10], over 10000 nM in data set [11] and over 100000 nM in data set [13]. This molecule displayed a log partition coefficient (logP) in data set [6] of 2.25.

In the case of `Cc1cn(C2CC(N=[N+]=[N-])C(COP(=O)(OCCSC(=O)C(C)(C)C)Oc3ccc(C[C@H](NC(=O)OC(C)(C)C)C(=O)OC(C)(C)C)cc3)O2)c(=O)[nH]c1=O` (some centres undefined), the EC50 in [1] was determined as 34 nM; in data set [3], 250 nM; in [5] it was 900 nM. For the same molecule, the CC50 in data set [2], in data set [4] and in data set [7] was over 1000 nM throughout. For the same molecule, in data set [6] (read-out: logP), the logP came to 4.29.

Regarding `Cc1cn(C2CC(N=[N+]=[N-])C(COP(=O)(OCCSC(=O)C(C)(C)C)Oc3ccc(C[C@H](N)C(=O)O)cc3)O2)c(=O)[nH]c1=O` (some centres undefined), the results for the 50% cytotoxic concentration (CC50) in [14], in data set [17] and in data set [19] were over 100000 nM, over 100000 nM and over 10000 nM, respectively. In addition, the EC50 in [15] is 29000 nM; in [16], 75 nM; in [18] it was 6 nM. In [6] (read-out: logP), the logP is 0.24.

Turning to `Cc1cn([C@H]2C[C@H](N=[N+]=[N-])[C@@H](COP(=O)(OCCSC(=O)C(C)(C)C)Oc3ccccc3)O2)c(=O)[nH]c1=O` (some centres undefined), the EC50 in data set [15] came out at 3500 nM; in data set [16], 70 nM; in data set [18] it was 2 nM. For the same molecule, in data set [6], the logP was 3.46. Also, the CC50 in data set [17] and in data set [19] was over 10000 nM throughout.

For the molecule `Cc1cn([C@H]2C[C@H](N=[N+]=[N-])[C@@H](CO)O2)c(=O)[nH]c1=O` [ZIDOVUDINE], the EC50 in data set [1] was 3 nM; in data set [3], 15 nM; in data set [5], over 100000 nM. For the same molecule, the values for the CC50 in data set [2], in data set [4] and in [7] were over 100000 nM, over 1000 nM and over 1000 nM, respectively. For the same molecule, the logP in [6] (read-out: logP) came to 0.06.

As a reminder, the EC50 is the concentration giving half of the maximal effect. Read a high EC50 as lower potency in that assay. In general, CC50 refers to the concentration at which the toxic effect on the cells reaches its halfway point. Higher therefore signals better tolerance by the cells. Broadly, the logP is the decadic logarithm of the partition coefficient of the neutral form, usually between octanol and water.

These data come from ChEMBL document CHEMBL1133117, “S-Acyl-2-thioethyl aryl phosphotriester derivatives as mononucleotide prodrugs” (J Med Chem, 2000).
